NF-kB neuron act – NF-kB expression increase, human neuronal cells | NF-kB reporter expression; hits give high values | fold change at 12.5 µM | 190,000 compounds, 1.6% hits; in the data active = fold change above about 3.3
C8 TRAIL sens – caspase-8 TRAIL sensitization | 360,000 compounds, 1% hits | inhibition (viability loss, TRAIL sensitization), % at 10 µM | AID 624354 | NB7+C8 cells + TRAIL, ATPlite viability luminescence;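 active = compounds causing at least 50% loss of cell viability in the single-dose screen, relative to plate controls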
FLuc stim CS – affects firefly luciferase, flagging false hits in luciferase stimulation screens | P08659 | ATPlite luciferase biochemical, luminescence, 10 min; 0 = ATP-free wells, 1 = DMSO control | AID 1027 | activation factor at 10 µM | 200,000 tested, under 10 active;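 active = luciferase activation factor, scaled between plate controls, of at least 2 with compound at 10 µM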
Target sequence (P08659 whole entry, looked up): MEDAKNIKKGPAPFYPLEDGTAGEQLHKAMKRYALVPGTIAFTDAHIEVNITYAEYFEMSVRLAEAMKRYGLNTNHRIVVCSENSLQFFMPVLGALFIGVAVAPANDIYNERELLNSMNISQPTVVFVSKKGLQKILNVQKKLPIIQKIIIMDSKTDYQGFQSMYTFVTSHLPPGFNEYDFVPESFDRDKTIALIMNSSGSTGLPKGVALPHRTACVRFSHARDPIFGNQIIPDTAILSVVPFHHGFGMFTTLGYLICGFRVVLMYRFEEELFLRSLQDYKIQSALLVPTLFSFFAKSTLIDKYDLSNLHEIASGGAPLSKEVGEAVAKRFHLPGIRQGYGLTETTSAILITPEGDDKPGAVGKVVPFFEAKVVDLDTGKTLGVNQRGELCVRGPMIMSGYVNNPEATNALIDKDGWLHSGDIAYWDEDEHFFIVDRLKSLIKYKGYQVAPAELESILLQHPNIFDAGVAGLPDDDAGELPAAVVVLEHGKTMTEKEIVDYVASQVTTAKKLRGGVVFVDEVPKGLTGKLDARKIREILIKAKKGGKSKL
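System: cell-free luciferase reagent; medium: PBS as buffer for the ATP substrate; doses: test compounds dosed from 2 mM stocks in 100% DMSO; incubation: 10 min, room temperature; measured by: luminescence from luciferase reaction; read-out: luciferase activation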
FLuc inh counter – Photinus pyralis luciferase inhibition counter-screen | ATPLite firefly luciferase biochemical luminescence, 10 min | 200,000 compounds, 1.5% hits | inhibition, % at 10 µM | P08659 | AID 1006;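 active = inhibition above about 50% when tested at 10 µM, limit read from the data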
PPC-1+TRAIL kill – kills PPC-1 cancer cells in the presence of TRAIL; PPC-1 cells + TRAIL, ATPLite viability luminescence; cell killing (% activity), % at 4 µM or 5 µM; 220,000 compounds, 0.41% hits;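 active = cell killing above 50% in the first pass at 4 µM, then a duplicate retest at 5 µM averaging 50% or more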;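 also: plate controls were cells with TRAIL plus DMSO for no effect and medium-only wells lacking cells for full effect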
APP 5'UTR act – APP 5'UTR luciferase reporter activation. SH-SY5Y APP 5'UTR luciferase reporter, luminescence; zero percent = DMSO vehicle wells. activation, % at 2 µM. 190,000 compounds, 1% hits. AID 1276;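 active = activation above a set limit, based on mean plus 3 SD of controls, cut at about 140% in these data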
An asterisk follows results filed as active; . = not tested or not shown. Most compounds without a hit are left out; they make up all but 2.2% or so of the library.

SMILES | NF-kB neuron act | C8 TRAIL sens | FLuc stim CS | FLuc inh counter | PPC-1+TRAIL kill | APP 5'UTR act
Cc1ccc2c(c1)Cc1nc3ccccc3nc1-2 | 2.79 | 58.9* | 0.1 | 86.6* | 49.6 | 116.0
CCc1ccc(-c2cc(C(=O)O)c3ccccc3n2)s1 | . | 68.3* | . | . | . | .
c1c2c(cc3sc(N4CCOCC4)nc13)OCO2 | 3.16 | 20.9 | 0.4 | 56.4* | 37.9 | 92.3
O=C(CCNC(=O)c1ccc([N+](=O)[O-])cc1)Nc1nc2ccccc2[nH]1 | . | -5.8 | . | . | . | .
CCN(CC)C(C)C#CCC(c1ccccc1)c1ccccc1 (stereo unspecified) | . | . | . | . | 8.4 | .
COc1ccc(-c2cc(C(=O)N3CCCCCC3)no2)cc1 | . | 25.9 | . | . | . | .
Cc1ccc(NC(=O)/C=C/c2ccco2)nc1 | 0.89 | 32.6 | 0.4 | 61.9* | 29.6 | -88.8
O=C(OCc1nnc(-c2ccc(Cl)cc2)o1)c1ccc(O)cc1 | 1.51 | -3.7 | 1 | -3.2 | 16.5 | -4.3
O=C(NCCC1=CCCCC1)NC1CCCCC1 | 4.46* | 0.9 | 0.8 | 22.1 | 24.2 | 81.6
CCNC(=S)NNC(=O)c1cc(-c2cccc(OC)c2)nc2ccccc12 | 1.01 | 21.2 | 0.2 | 83.2* | 50.8* | -18.5
O=C(COC(=O)CNC(=O)C1CCCCC1)NCc1ccc(Cl)cc1 | . | 1.0 | . | . | . | .
COC(=O)C(Cc1ccc(O)cc1)NC(=O)Cn1cc(C)c(=O)[nH]c1=O (stereo unspecified) | . | 24.2 | . | . | . | .
COc1ccc(C2C(C(=O)N3CCCCC3)c3ccccc3C(=O)N2C)cc1 (stereo unspecified) | 1.03 | 43.2 | 1 | -4.3 | 1.3 | 8.1
O=C(O)c1cc(-c2ccco2)nc2ccccc12 | 1.25 | -2.9 | 0.9 | 7.5 | 1.5 | -4.3
CC1=CC(=C2C(=O)c3ccccc3C2=O)C=C(C)O1 | 2.37 | 26.4 | 1 | 2.5 | 14.4 | 11.3
COc1ccc(Cc2nnc(N/N=C/c3ccc(O)cc3)[nH]c2=O)cc1OC | 1.43 | 61.2* | 0.9 | 9.2 | 28.1 | -85.5
O=C1CCCC2=C1C1(CCCC1)N=C(Nc1nc3cc(-c4ccccc4)ccc3o1)N2 | . | 31.6 | . | . | . | .
COc1ccc2nc(NC(=O)Cc3cccs3)sc2c1 | 2.92 | 14.3 | 0.8 | 19.6 | -1.5 | 70.7
O=C(Nc1cccnc1)c1cc(-c2ccc(Cl)c(Cl)c2)on1 | . | -3.9 | . | . | . | .
CCS(=O)(=O)N1Cc2ccccc2CC1C(=O)Nc1nccs1 (stereo unspecified) | 1.66 | 11.5 | 0.9 | 11.4 | 3.9 | 81.2
CC(C)C(=O)Nc1ccc(NC(=O)c2cc3ccccc3o2)cc1 | 1.56 | -1.1 | 0.9 | 8.0 | -4.6 | 20.6
CCOc1ccc(/C=N/Nc2ccccn2)cc1 | 8.21* | 59.1* | 0.2 | 82.0* | 45.1 | 182.1*
O=C(/C=C/Nc1ccc(Nc2ccccc2)cc1)c1cccs1 | 2.23 | 0.6 | 0.8 | 16.9 | 0.6 | 97.8
CCc1ccc(C(=O)Nc2cc(C)ccc2F)s1 | 1.9 | 52.8* | 0.8 | 15.8 | 9.8 | 40.1
CCc1nnc(NC(=O)CSc2nc3c(cc2C#N)CCCC3)s1 | 2.35 | 58.1* | 1 | -1.9 | -35.1 | 198.8*
SMILES | NF-kB neuron act | C8 TRAIL sens | FLuc stim CS | FLuc inh counter | PPC-1+TRAIL kill | APP 5'UTR act
O=CN1CCN(C(=O)c2ccc(-c3nc4ccccc4s3)s2)CC1 | 3.8* | 23.6 | 0.5 | 45.7 | 24.6 | 90.4
COc1cc(C(=O)NCc2nnc(SCC(=O)NC3CCCC3)o2)cc(OC)c1OC | . | 1.3 | . | . | . | .
Cc1ccc(OCc2ccc(C(=O)NN)o2)c([N+](=O)[O-])c1 | . | 5.3 | . | . | 12.6 | .
O=C(Cc1ccsc1-c1ccccc1)NO | 1.96 | 63.2* | 1 | -3.7 | 6.8 | 16.7
N/C(Cc1ccc(Cl)cc1)=N\OC(=O)c1cccc2ccccc12 | 0.68 | 67.8* | 1 | -3.1 | 16.3 | -10.6
COCCNc1oc(Cc2cccc3ccccc23)nc1C#N | . | -2.0 | . | . | . | .
COc1oc(C(=O)NC2CCCCC2)c(-c2ccc(Cl)cc2)c1S(=O)(=O)c1ccccc1 | . | 88.6* | . | . | . | .
COc1cc(SC)ccc1C(=O)NC(C)C | . | -8.7 | 1 | 0.2 | 15.2 | 15.2
Cc1cccc(C)c1NC(=O)COC(=O)[C@@H]1CCCN1C(=O)c1cccs1 | . | -7.6 | . | . | . | .
Cc1ccc(/C=C/C(=O)N2CCc3ccccc3C2)cc1 | 2.07 | 13.4 | 0.5 | 50.8* | 31.8 | 1.4

Compound activity from PubChem.
